# Reference: ChEMBL document CHEMBL3872252, “New bithiazolyl hydrazones: Novel synthesis, characterization and antitubercular evaluation” (Bioorg Med Chem Lett, 2017)
# Key:
# [1] = test system: Pseudomonas aeruginosa; assay: Growth inhibition of Pseudomonas aeruginosa at 30 ug/ml; type: functional; conditions: read-out: GI
# [2] = Selectivity index, ratio of GI50 for human HCT116 cells to MIC90 for Mycobacterium tuberculosis H37Ra ATCC 25177 active stage; type: toxicity, cell-based, HCT-116; conditions: read-out: Selectivity Index
# Method in brief: (§1)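 Cytotoxicity was measured on human MCF-7, HCT116 and THP-1 cells by MTT assay, with paclitaxel as reference. GI50 is the concentration inhibiting 50% of cell growth. The selectivity index is GI50 for the given cell line divided by MIC90 for the given mycobacterial strain and stage.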
# [3] = test system: Staphylococcus aureus; assay: Growth inhibition of Staphylococcus aureus at 10 ug/ml; type: functional; conditions: read-out: GI
# [4] = Selectivity index, ratio of GI50 for human MCF7 cells to MIC90 for Mycobacterium tuberculosis H37Ra ATCC 25177 active stage; type: toxicity, cell-based; conditions: read-out: Selectivity Index; method in brief: as §1
# [5] = Cytotoxicity against human HCT116 cells by MTT assay; type: toxicity, cell-based, HCT-116; conditions: for GI50: HCT116 cells; for GI90: hct-116
# [6] = Selectivity index, ratio of GI50 for human THP1 cells to MIC90 for Mycobacterium bovis BCG ATCC 35743 active stage; type: toxicity, cell-based, THP-1; conditions: read-out: Selectivity Index; method in brief: as §1
# [7] = Selectivity index, ratio of GI50 for human HCT116 cells to MIC90 for Mycobacterium bovis BCG ATCC 35743 active stage; type: toxicity, cell-based, HCT-116; conditions: read-out: Selectivity Index; method in brief: as §1
# [8] = Antitubercular activity against Mycobacterium tuberculosis H37Ra ATCC 25177 active stage measured on day 8 by XTT reduction menadione based two-fold dilution assay; type: functional; conditions: ATCC 25177, 192 h
# Method in brief: (§2)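 M. tuberculosis H37Ra ATCC 25177 was exposed to 0.7–100 μg/mL in two-fold steps (0.7, 1.5, 3.1 … 100). Active stage was read after 8 days and dormant stage after 12 days of incubation. Inhibition was read by XTT reduction menadione assay (XRMA), absorbance 470 nm. MIC90 is the concentration giving ≥90% inhibition (µg/mL).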
# [9] = Selectivity index, ratio of GI50 for human THP1 cells to MIC90 for Mycobacterium tuberculosis H37Ra ATCC 25177 active stage; type: toxicity, cell-based, THP-1; conditions: read-out: Selectivity Index; method in brief: as §1
# [10] = Selectivity index, ratio of GI50 for human MCF7 cells to MIC90 for Mycobacterium tuberculosis H37Ra ATCC 25177 dormant stage; type: toxicity, cell-based; conditions: read-out: Selectivity Index
# Method in brief: (§3)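 Cytotoxicity was measured on human MCF-7, HCT116 and THP-1 cells by MTT assay, with paclitaxel as reference. The selectivity index is GI50 for the given cell line divided by MIC90 for the given mycobacterial strain and stage.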
# [11] = test system: Staphylococcus aureus; assay: Growth inhibition of Staphylococcus aureus at 30 ug/ml; type: functional; conditions: read-out: GI
# [12] = test system: Staphylococcus aureus; assay: Growth inhibition of Staphylococcus aureus at 3 ug/ml; type: functional; conditions: read-out: GI
# Method in brief: (§4)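 Screened against Gram-negative E. coli and P. aeruginosa and Gram-positive S. aureus and B. subtilis. Compound was tested at 3 µg/ml, and the read-out is percent growth inhibition.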
# [13] = Cytotoxicity against human THP1 cells by MTT assay; type: toxicity, cell-based, THP-1; conditions: for GI50: THP1 cells; for GI90: thp-1
# [14] = test system: Escherichia coli; assay: Growth inhibition of Escherichia coli at 3 ug/ml; type: functional; conditions: read-out: GI; method in brief: as §4
# [15] = Selectivity index, ratio of GI50 for human MCF7 cells to MIC90 for Mycobacterium bovis BCG ATCC 35743 active stage; type: toxicity, cell-based; conditions: read-out: Selectivity Index; method in brief: as §1
# [16] = test system: Bacillus subtilis; assay: Growth inhibition of Bacillus subtilis at 3 ug/ml; type: functional; conditions: read-out: GI; method in brief: as §4
# [17] = test system: Escherichia coli; assay: Growth inhibition of Escherichia coli at 30 ug/ml; type: functional; conditions: read-out: GI
# [18] = Antitubercular activity against Mycobacterium tuberculosis H37Ra ATCC 25177 dormant stage infected in human THP1 cells measured on day 12 by nitrate reductase assay; type: functional, THP-1; conditions: ATCC 25177, 288 h
# [19] = Selectivity index, ratio of GI50 for human THP1 cells to MIC90 for Mycobacterium bovis BCG ATCC 35743 dormant stage; type: toxicity, cell-based, THP-1; conditions: read-out: Selectivity Index; method in brief: as §3
# [20] = test system: Escherichia coli; assay: Growth inhibition of Escherichia coli at 10 ug/ml; type: functional; conditions: read-out: GI
# [21] = Antitubercular activity against Mycobacterium bovis BCG ATCC 35743 dormant stage measured on day 12 by nitrate reductase based two-fold dilution assay; type: functional, Mycobacterium bovis BCG str. ATCC 35743; conditions: Mycobacterium tuberculosis variant bovis BCG, ATCC 35743, 288 h
# [22] = test system: Bacillus subtilis; assay: Growth inhibition of Bacillus subtilis at 10 ug/ml; type: functional; conditions: read-out: GI
# [23] = test system: Pseudomonas aeruginosa; assay: Growth inhibition of Pseudomonas aeruginosa at 10 ug/ml; type: functional; conditions: read-out: GI
# [24] = Selectivity index, ratio of GI50 for human HCT116 cells to MIC90 for Mycobacterium tuberculosis H37Ra ATCC 25177 dormant stage; type: toxicity, cell-based, HCT-116; conditions: read-out: Selectivity Index; method in brief: as §3
# [25] = Selectivity index, ratio of GI50 for human HCT116 cells to MIC90 for Mycobacterium bovis BCG ATCC 35743 dormant stage; type: toxicity, cell-based, HCT-116; conditions: read-out: Selectivity Index; method in brief: as §3
# [26] = Selectivity index, ratio of GI50 for human THP1 cells to MIC90 for Mycobacterium tuberculosis H37Ra ATCC 25177 dormant stage; type: toxicity, cell-based, THP-1; conditions: read-out: Selectivity Index; method in brief: as §3
# [27] = Antitubercular activity against Mycobacterium tuberculosis H37Ra ATCC 25177 active stage infected in human THP1 cells measured on day 8 by nitrate reductase assay; type: functional, THP-1; conditions: ATCC 25177, 192 h
# [28] = Antitubercular activity against Mycobacterium tuberculosis H37Ra ATCC 25177 dormant stage measured on day 12 by XTT reduction menadione based two-fold dilution assay; type: functional; conditions: ATCC 25177, 288 h; method in brief: as §2
# [29] = test system: Pseudomonas aeruginosa; assay: Growth inhibition of Pseudomonas aeruginosa at 3 ug/ml; type: functional; conditions: read-out: GI; method in brief: as §4
# [30] = Cytotoxicity against human MCF7 cells by MTT assay; type: toxicity, cell-based; conditions: for GI50: MCF7 cells; for GI90: mcf7
# [31] = Antitubercular activity against Mycobacterium bovis BCG ATCC 35743 active stage measured on day 8 by nitrate reductase based two-fold dilution assay; type: functional, Mycobacterium bovis BCG str. ATCC 35743; conditions: Mycobacterium tuberculosis variant bovis BCG, ATCC 35743, 192 h
# [32] = test system: Bacillus subtilis; assay: Growth inhibition of Bacillus subtilis at 30 ug/ml; type: functional; conditions: read-out: GI
# [33] = Selectivity index, ratio of GI50 for human MCF7 cells to MIC90 for Mycobacterium bovis BCG ATCC 35743 dormant stage; type: toxicity, cell-based; conditions: read-out: Selectivity Index; method in brief: as §3
Structure (SMILES),inhibition of growth at 30 µg/mL [1] [%],selectivity ratio [2],inhibition of growth at 10 µg/mL [3] [%],selectivity ratio [4],GI50 [5] [µg/mL],GI90 [5] [µg/mL],selectivity ratio [6],selectivity ratio [7],IC50 [8] [µg/mL],MIC90 [8] [µg/mL],selectivity ratio [9],selectivity ratio [10],inhibition of growth at 30 µg/mL [11] [%],inhibition of growth at 3 µg/mL [12] [%],GI50 [13] [µg/mL],GI90 [13] [µg/mL],inhibition of growth at 3 µg/mL [14] [%],selectivity ratio [15],inhibition of growth at 3 µg/mL [16] [%],inhibition of growth at 30 µg/mL [17] [%],further results
C/C(=N\NC(N)=S)c1sc(-c2ccccc2)nc1C,79.4,27,64.5,15,47.3,> 100,27,16,0.12,1.78,46,13,78.4,47.5,81.5,> 100,50.9,9,43.4,79.6,MIC90 [18]: 3.67 µg/mL; selectivity ratio [19]: 24; inhibition of growth at 10 µg/mL [20]: 66.7%; IC50 [21]: 0.97 µg/mL; MIC90 [21]: 3.46 µg/mL; inhibition of growth at 10 µg/mL [22]: 61.8%; inhibition of growth at 10 µg/mL [23]: 65.1%; selectivity ratio [24]: 23; selectivity ratio [25]: 14; selectivity ratio [26]: 40; MIC90 [27]: 1.94 µg/mL; IC50 [28]: 0.78 µg/mL; MIC90 [28]: 2.05 µg/mL; inhibition of growth at 3 µg/mL [29]: 47.4%; GI50 [30]: 26 µg/mL; GI90 [30]: > 100 µg/mL; IC50 [31]: 0.94 µg/mL; MIC90 [31]: 3.04 µg/mL; inhibition of growth at 30 µg/mL [32]: 76.7%; selectivity ratio [33]: 8
C/C(=N\Nc1nc(-c2ccc(F)cc2)cs1)c1sc(C)nc1C,81.7,4,75.9,4,> 100,> 100,11,11,2.67,25.3,4,2,83.5,61.6,> 100,> 100,64,11,58.6,84.3,MIC90 [18]: 44.3 µg/mL; selectivity ratio [19]: 10; inhibition of growth at 10 µg/mL [20]: 77.3%; IC50 [21]: 6.04 µg/mL; MIC90 [21]: 10.4 µg/mL; inhibition of growth at 10 µg/mL [22]: 74.1%; inhibition of growth at 10 µg/mL [23]: 76.8%; selectivity ratio [24]: 2; selectivity ratio [25]: 10; selectivity ratio [26]: 2; MIC90 [27]: 57 µg/mL; IC50 [28]: 2.04 µg/mL; MIC90 [28]: 53.8 µg/mL; inhibition of growth at 3 µg/mL [29]: 62%; GI50 [30]: > 100 µg/mL; GI90 [30]: > 100 µg/mL; IC50 [31]: 6 µg/mL; MIC90 [31]: 9.29 µg/mL; inhibition of growth at 30 µg/mL [32]: 82.2%; selectivity ratio [33]: 10
C/C(=N\NC(N)=S)c1sc(C)nc1C,85.4,1,75.4,1,> 100,> 100,1,1,0.21,> 100,1,3,84.2,64.2,> 100,> 100,66.4,1,61.5,85,MIC90 [18]: > 100 µg/mL; selectivity ratio [19]: 1; inhibition of growth at 10 µg/mL [20]: 76.8%; IC50 [21]: 5.09 µg/mL; MIC90 [21]: > 100 µg/mL; inhibition of growth at 10 µg/mL [22]: 73.5%; inhibition of growth at 10 µg/mL [23]: 76.3%; selectivity ratio [24]: 3; selectivity ratio [25]: 1; selectivity ratio [26]: 3; MIC90 [27]: > 100 µg/mL; IC50 [28]: 0.19 µg/mL; MIC90 [28]: 30.5 µg/mL; inhibition of growth at 3 µg/mL [29]: 64.7%; GI50 [30]: > 100 µg/mL; GI90 [30]: > 100 µg/mL; IC50 [31]: 4.42 µg/mL; MIC90 [31]: > 100 µg/mL; inhibition of growth at 30 µg/mL [32]: 82.9%; selectivity ratio [33]: 1
